Assay outcomes deposited in PubChem BioAssay by several laboratories.
CSN inh = inhibitors of CSN-mediated cullin deneddylation, primary screen, biochemical, fluorescence polarization, uHTS; COP9 signalosome complex subunit 5 (Homo sapiens), Q92905; Purified CSN, SCF-Nedd8-OG deneddylation; inhibition, % at 12.5 µM; hit rate 0.38% among 360,000; AID 651999, 2013;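 active = pattern-corrected inhibition above about 35%, with an unprinted fluorescence ratio check between 0.5 and 1.5, limit read from the data, passing the limit was not always enough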;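 also: 0% = enzyme with substrate and 100% = substrate without enzyme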
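Test system: Human Csn5 produced in HEK293T cells | Compound: 12.5 µM single point | Times: 90 min, room temperature | Signal: Fluorescence polarization readout | Read-out basis: % inhibition of substrate cleavage by Csn5 | Controls: no-enzyme wells high, enzyme-with-substrate wells low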
CRFBP-R2 agonist = agonists of CRF-BP/CRF-R2 complex, primary screen, cell-based, HEK293, calcium dye fluorescence, uHTS. CRF-binding protein / CRF receptor 2 complex (human). calcium dye fluorescence (FLIPR); percent of saturating CRF peptide response. activation, % at 13.2 µM. hit rate 0.46% among 350,000. AID 588473, 2011;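 active = activation of at least 50%, plus an integration ratio under a set limit after plate pattern correction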;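 also: plate controls were neutral control wells without compound for no effect and CRF at EC100 for full effect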
TPT1 inh = Candida albicans TPT1 enzyme inhibitors, primary screen, biochemical, fluorescence polarization. inhibition, % at 5 µM. recombinant caTPT1, FP RNA substrate dephosphorylation. tRNA 2'-phosphotransferase TPT1 (Candida albicans SC5314). hit rate 0.81% among 300,000;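 active = inhibition above the mean of all tested compounds plus 3 SD, set per screening campaign, cut at about 24% in these data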;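 also: plate controls were DMSO alone for no effect and ferristatin control at 100 nM for full effect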
Rpn11 block = Rpn11 (PSMD14) deubiquitinase inhibitors, primary screen, biochemical, fluorescence polarization, uHTS; 26S proteasome non-ATPase regulatory subunit 14 (Homo sapiens), O00487; human 26S proteasome, Ub4-pepOG fluorescence polarization; 20S core pre-blocked with epoxomicin; calls only at 20 µM; hit rate 0.59% among 360,000;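 active = inhibition at 20 µM, scaled to each plate's controls, above about 33%, limit read from the data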
Target sequence (O00487 whole entry, looked up): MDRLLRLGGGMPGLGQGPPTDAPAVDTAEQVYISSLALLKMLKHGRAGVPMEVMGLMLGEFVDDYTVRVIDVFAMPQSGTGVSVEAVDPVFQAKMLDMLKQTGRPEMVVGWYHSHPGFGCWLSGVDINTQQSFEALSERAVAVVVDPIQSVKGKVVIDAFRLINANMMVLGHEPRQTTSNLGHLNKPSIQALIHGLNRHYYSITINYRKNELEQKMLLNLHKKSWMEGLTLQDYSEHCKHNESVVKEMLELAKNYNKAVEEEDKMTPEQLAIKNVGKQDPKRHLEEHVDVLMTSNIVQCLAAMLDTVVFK
CRFBP-R2 block = antagonists of CRF-BP/CRF-R2 complex, primary screen, cell-based, HEK293, calcium dye fluorescence, uHTS; CRF-induced calcium fluorescence; AID 588475, 2011; hit rate 0.59% among 350,000; inhibition, % at 11.8 µM;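 active = inhibition of the ligand-induced calcium signal above about 50% at the single tested concentration, limit read from the data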
HNF4A DNA FP = change in binding of human HNF4A to DNA, primary screen, biochemical, fluorescence polarization, FITC-DNA; 1 h; hit rate 0.3% among 360,000; Hepatocyte nuclear factor 4-alpha (Homo sapiens), P41235; activity change, % at 10 µM; in the data active = activity change above about 30%, passing the limit was not always enough
The depositor's hits bear a star; i = inactive; nt = not tested or not shown. In the library only some 2.3% were active in any assay of this set; here they are far more common.

SMILES	CSN inh	CRFBP-R2 agonist	TPT1 inh	Rpn11 block	CRFBP-R2 block	HNF4A DNA FP
O=S(=O)(NC1CCCCC1N1CCOCC1)c1ccc(Cl)cc1 (stereo not given)	-8	133*	-6	i	-131	2
Cn1c(=O)oc2cc(S(=O)(=O)NC3CCCCC3)ccc21	1	1	-3	i	1	-2
COC(C[C@H]1O[C@H]1[C@@H](O)COCc1ccccc1)OC	-5	0	nt	i	-2	0
c1ccc(-c2nnnn2-c2ccccn2)cc1	-2	-1	nt	i	-13	3
Cc1ccc(/C=N/n2c(-c3cccc(Cl)c3)n[nH]c2=S)o1	4	0	0	i	83*	-5
O=C(O)c1ccc(Cl)c(S(=O)(=O)N(Cc2ccccc2)c2ccccc2Cl)c1	-4	3	-3	i	19	-1
Cn1c(SCC(=O)Nc2ccc3c(c2)OCCO3)nnc1C(F)(F)F	1	-1	nt	i	-5	-4
O=C(CN(c1ccccc1Cl)S(=O)(=O)c1ccccc1)NCc1ccccc1	1	1	nt	i	3	-1
COc1ccc2[nH]cc(C(=O)CN3CCN(C4CCCCC4)CC3)c2c1	-3	-1	4	i	13	-2
COc1ccc2c(C)cc(SCc3c(C)noc3C)nc2c1	-3	-1	-4	i	56*	3
O=C(NCCc1cccnc1)C1CCC(=O)N(Cc2ccc(Cl)cc2)C1 (stereo not given)	0	1	nt	i	104*	2
O=C(Nc1cc(Br)ccc1O)c1cc(-c2ccc3c(c2)OCO3)on1	1	-2	5	i	70*	11
Oc1[nH]c2ccccc2c1N=Nc1ccccc1	-24	10	8	i	2	-73
COc1cc(/C=C2\SC(=S)N(NS(=O)(=O)c3ccc(C)cc3)C2=O)cc(OC)c1OC	1	1	2	i	55*	-2
Cc1cc(C)c(OCCN(C)Cc2ccccc2)c(Br)c1	0	0	-3	i	87*	0
Cc1[nH]c2ccc(C(=O)O)cc2c1C	-1	-1	3	i	15	6
Cc1c(N=C/C=C2\N(C)c3ccccc3C2(C)C)c(=O)n(-c2ccccc2)n1C	-2	-1	1	i	-6	1
COc1cnc(-c2ccccn2)nc1Sc1c(Cl)cccc1Cl	6	-1	-2	i	-14	2
COc1cc(OC)cc(C(=O)N/N=C/c2ccc(OC)c(COc3ccc(F)cc3)c2)c1	0	62*	-3	i	-45	2
O=C(COC(=O)c1ccncc1)Nc1cc(Cl)ccc1Cl	0	-4	1	i	52*	0
O=C(Cn1c(=O)oc2cc(S(=O)(=O)N3CCCC3)ccc21)NCc1ccc(F)cc1	4	2	0	i	-6	0
Cc1ccc(OCCNC(=O)CNC(=O)c2ccc(C)cc2)cc1	0	-4	1	i	3	2
CCC/C(=N\NC(=O)C1CC1)c1ccccc1	6	-2	1	i	65*	1
Cc1ccc(C(=O)NCCn2cc(SCC(=O)N3CCOCC3)c3ccccc32)cc1	-1	12	-5	i	17	-1
Cc1cc(C)n2c(NC3CCCCC3)c(CC(C)C)nc2n1	-1	nt	nt	nt	nt	108*
SMILES	CSN inh	CRFBP-R2 agonist	TPT1 inh	Rpn11 block	CRFBP-R2 block	HNF4A DNA FP
CCC(C)c1ccc(NC(=S)Nc2ccc(OC)cc2)cc1 (stereo not given)	-7	1	-2	i	133*	-1
COc1ccc([C@H]2CC(=O)C[C@@H](CCn3cc(C(C)C)nn3)O2)cc1	-2	nt	nt	nt	nt	-1
C(=N\NC1=Nc2cccc3cccc1c23)/c1ccccn1	14	2	nt	nt	-16	54*
CCOc1ccc(S(=O)(=O)Nc2ccc(C(=O)N3CCCC3)cc2)cc1	0	-1	-3	i	-2	-1
Cc1nc(-c2ccncc2)nc(NCCNc2ccc(C(F)(F)F)cn2)c1Cl	-4	3	1	i	118*	-2
CC1(C)Cc2c(C#N)c(NCC3CCCO3)nc(-c3ccco3)c2CO1 (stereo not given)	0	1	3	i	104*	0
COc1ccc(-c2nc3scc(-c4ccc(OC)c(OC)c4)c3c(=O)o2)cc1	0	-1	1	i	57*	13
COC(=O)C1=C(C)NC(=O)NC1c1ccc(N2CCC(c3ccccc3)=N2)cc1 (stereo not given)	4	-1	-1	i	-20	11
CC(C)c1ccccc1NC(=O)COC(=O)Cc1cccc(C(F)(F)F)c1	-14	-8	0	i	1	0
O=C(O)c1ccc(-c2sc(Nc3ccccc3)n[n+]2-c2ccc(F)cc2)cc1	-6	-1	1	i	0	1
COc1ccc(Cn2c(=O)[nH]c3cc(OC)c(OC)cc3c2=O)cc1	-2	0	-3	i	-9	0
COc1cc2c(cc1OC)/C(=C/C(=O)c1cccc([N+](=O)[O-])c1)NCC2	-2	-2	1	i	-2	-1
CCN(CC(=O)Nc1ccc(OC)cc1)C(=O)c1cc(S(=O)(=O)N2CCOCC2)ccc1N1CCCC1	0	-2	1	i	70*	3
COc1ccc2c(c1)CC/C(=C\C=C\c1ccccc1)C2=O	4	-1	5	i	-16	295
Cc1cc(C)cc(NC(=O)C2CCN(S(=O)(=O)c3ccc4c(c3)NC(=O)C(C)S4)CC2)c1 (stereo not given)	4	-2	-4	i	27	4
CCOc1ccc(-n2c(SCc3ccc([N+](=O)[O-])cc3)nnc2-c2ccc(OC)cc2)cc1	-12	-1	-1	i	53*	-2
COc1ccc(-n2c(C)cc(/C=C3\SC(=O)NC3=O)c2C)cc1	1	-2	-2	i	-22	-2
COc1ccc([N+](=O)[O-])cc1N(CC(=O)NCCCOC(C)C)S(C)(=O)=O	5	-2	-4	i	60*	5
CN(C)c1ccc(NS(=O)(=O)c2cc(Cl)ccc2Cl)cc1	-14	-1	1	i	2	2
